We go through 16 compounds from ChEMBL document CHEMBL1777697, “Imidazolone-amide bridges and their effects on tubulin polymerization in cis-locked vinylogous combretastatin-A4 analogues: synthesis and biological evaluation” (Bioorg Med Chem, 2011).

Calls of active or inactive are those of the source. The rule behind the calls is not given here.

The subject of experiment [1] is LoVo. The experiment can be described thus: Cytotoxicity against human LoVo cells after 72 hrs by MTT assay. It counts as functional, cell-based. In short, it runs like this: (§1)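 Log-phase cells seeded at 40000–50000 cells/mL, attached overnight, then exposed to 10^-4–10^-9 M compound for 72 h at 37 °C, 5% CO₂. Viable cells measured by MTT, absorbance 570 nm. Triplicates in at least three independent assays; IC50 by nonlinear regression.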
On the technique in general: Tetrazolium assays rely on reduction of a dye to a coloured formazan, in cell work by metabolically active cells.

For a further experiment, the system named is MDA-MB-435. The experiment can be described thus: Cytotoxicity against human MDA-MB-435 cells after 72 hrs by MTT assay. It is filed as functional, cell-based. Particulars: MDA-MB-435, 72 h. In outline: as §1
The next experiment concerns CCRF-CEM. The experiment can be described thus: Cytotoxicity against human CEM cells after 72 hrs by MTT assay. It counts as functional, cell-based. In outline: as §1
Experiment [2] concerns LoVo. The experiment can be described thus: Cell cycle arrest in human LoVo cells assessed as accumulation at G2/M phase at 25 uM after 24 hrs using propidium iodide staining by flow cytometry relative to control. It is filed as functional. In short, it runs like this:
(§2)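 LOVO cells (10⁶) treated 24 h with compound; pelleted, fixed in citrate buffer, RNase A 20 min, then propidium iodide 20 min. DNA content read by flow cytometry to give percentage of cells per cycle phase, untreated cells as control.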
In general terms: A flow cytometer gives signals particle by particle.

For another experiment, the species on record is Bos taurus. The experiment can be described thus: Inhibition of bovine brain tubulin polymerization at 10 uM after 60 mins by turbidimetry analysis.
The test system of experiment [3] is LoVo. The experiment can be described thus: Cell cycle arrest in human LoVo cells assessed as accumulation at G2/M phase at 5 uM after 24 hrs using propidium iodide staining by flow cytometry (reference value: 13%). It is filed as functional. In outline:
as §2

As for `COc1cc(-c2[nH]c(=O)[nH]c2C(=O)Nc2cc(C)cc(C)c2)cc(OC)c1OC`, the half-inhibitory concentration (IC50) with LoVo [1] worked out at 23.4 µM; in the experiment on MDA-MB-435 it was 33.8 µM; with CCRF-CEM, 19.4 µM.

Take `COc1cc(-c2[nH]c(=O)[nH]c2C(=O)Nc2cccc([N+](=O)[O-])c2)cc(OC)c1OC`: the IC50 was 35 µM in the experiment with LoVo [1], 44.2 µM with MDA-MB-435 and greater than 200 µM in the experiment with CCRF-CEM.

Turning to `COc1cc(-c2[nH]c(=O)[nH]c2C(=O)Nc2ccc(Cl)c(Cl)c2)cc(OC)c1OC`, the values for the IC50 in the experiment with LoVo [1], in the experiment with MDA-MB-435 and in the experiment on CCRF-CEM were 4.93 µM, 19.2 µM and 12.1 µM, respectively.

Turning to `COc1cc(-c2[nH]c(=O)[nH]c2C(=O)Nc2ccc(C)c(Cl)c2)cc(OC)c1OC`, the figures for the IC50 in the experiment with LoVo [1], in the experiment with MDA-MB-435 and with CCRF-CEM were 5.46 µM, 8.34 µM and 2.11 µM, respectively.

`COc1ccc(NC(=O)c2[nH]c(=O)[nH]c2-c2cc(OC)c(OC)c(OC)c2)cc1N`: the Activity with LoVo [2] was 74%; in the experiment with LoVo [3] it was 28%. Besides, the results for the half-inhibitory concentration (IC50) in the experiment with LoVo [1], in the experiment with MDA-MB-435 and in the experiment with CCRF-CEM were 3.4 µM, 0.62 µM and 0.33 µM, respectively. Also, the inhibition entry in the experiment listed under Bos taurus is “Active”.

For `COc1cc(-c2[nH]c(=O)[nH]c2C(=O)Nc2ccc(Cl)cc2)cc(OC)c1OC`, the concentration for half-maximal inhibition (IC50) was 110 µM with LoVo [1], 152 µM with MDA-MB-435 and greater than 200 µM in the experiment on CCRF-CEM.

In the case of `COc1cc(-c2[nH]c(=O)[nH]c2C(=O)Nc2cccc3ccccc23)cc(OC)c1OC`, the values for the IC50 in the experiment on LoVo [1], with MDA-MB-435 and in the experiment with CCRF-CEM were 3.46 µM, 9.32 µM and 11.9 µM, respectively.

Turning to `COc1cc(-c2[nH]c(=O)[nH]c2C(=O)Nc2ccccc2)cc(OC)c1OC`, the IC50 turned out to be 77.6 µM with LoVo [1], 40.4 µM in the experiment on MDA-MB-435 and 45.9 µM in the experiment with CCRF-CEM.

On to `COc1cc(-c2[nH]c(=O)[nH]c2C(=O)Nc2ccc(C)cc2)cc(OC)c1OC`, for which the values for the 50% inhibitory concentration (IC50) in the experiment on LoVo [1], with MDA-MB-435 and in the experiment on CCRF-CEM were 4.67 µM, 0.63 µM and 0.24 µM, respectively. In the experiment listed under Bos taurus, the inhibition entry is “Active”.

On to `COc1ccc(NC(=O)c2[nH]c(=O)[nH]c2-c2cc(OC)c(OC)c(OC)c2)cc1OC`, for which the values for the IC50 in the experiment with LoVo [1], with MDA-MB-435 and in the experiment with CCRF-CEM were 11.9 µM, 4.87 µM and 4.19 µM, respectively.

With `COc1cc(-c2[nH]c(=O)[nH]c2C(=O)Nc2cccc(Cl)c2)cc(OC)c1OC`, the IC50 with LoVo [1] is 3.62 µM; in the experiment on MDA-MB-435 it was 4.77 µM; in the experiment on CCRF-CEM it was 4.8 µM.

Turning to `COc1ccc(NC(=O)c2[nH]c(=O)[nH]c2-c2cc(OC)c(OC)c(OC)c2)cc1[N+](=O)[O-]`, the IC50 is 43.9 µM in the experiment with LoVo [1], greater than 240 µM in the experiment on MDA-MB-435 and greater than 200 µM in the experiment with CCRF-CEM. Moreover, in the experiment filed under Bos taurus, the inhibition entry is “inactive”.

As for `COc1cc(-c2[nH]c(=O)[nH]c2C(=O)Nc2ccc(C(C)(C)C)cc2)cc(OC)c1OC`, the 50% inhibitory concentration (IC50) with LoVo [1] is 34 µM; with MDA-MB-435, 32.2 µM; in the experiment with CCRF-CEM, 38.8 µM.

As to `COc1cc2c(c(OC)c1OC)-c1ccc(OC)c(=O)cc1[C@@H](NC(C)=O)CC2` [COLCHICINE], the IC50 with LoVo [1] was 0.101 µM; with MDA-MB-435, 0.0073 µM; in the experiment on CCRF-CEM it was 0.0172 µM.

On to `COc1ccc(NC(=O)c2[nH]c(=O)[nH]c2-c2cc(OC)c(OC)c(OC)c2)cc1`, for which the concentration for half-maximal inhibition (IC50) in the experiment with LoVo [1] is 35.6 µM; with MDA-MB-435, 17.4 µM; with CCRF-CEM it was 2.3 µM.

For `COc1cc(-c2[nH]c(=O)[nH]c2C(=O)Nc2cccc(C)c2)cc(OC)c1OC`, the results for the concentration for half-maximal inhibition (IC50) in the experiment on LoVo [1], in the experiment with MDA-MB-435 and in the experiment with CCRF-CEM were 0.62 µM, 0.76 µM and 0.18 µM, respectively. In addition, in the experiment listed under Bos taurus, the inhibition entry was “Active”.

For orientation: IC50 means the concentration that gives 50% inhibition. A higher IC50 goes with weaker potency.
